The source made the active and inactive calls. The calls are words filed in the database; no cut-off is given here.
Legend:
[1] = target: T1, 5-hydroxytryptamine receptor 2A (Homo sapiens, UniProt P28223); assay: Binding affinity towards human cloned 5-hydroxytryptamine receptor 2A in HEK293 cells, using [3H]ketanserin as radioligand.; type: cell-based
Summary of the method: (§1)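 Competition binding at human cloned receptors expressed in HEK 293 cells. Radioligands: [3H]ketanserin for 5-HT2A, [3H]5-HT for 5-HT2B, [3H]mesulergine for 5-HT2C. Values are pKi, given as the mean of at least two determinations, each within 0.2 log unit of the mean.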

[2] = target: Cytochrome P450 2C19 (Homo sapiens, UniProt P33261); assay: Inhibition of heterologously expressed human cytochrome P450 2C19; type: ADME
Cytochrome P450 2C19, sequence (P33261 whole entry): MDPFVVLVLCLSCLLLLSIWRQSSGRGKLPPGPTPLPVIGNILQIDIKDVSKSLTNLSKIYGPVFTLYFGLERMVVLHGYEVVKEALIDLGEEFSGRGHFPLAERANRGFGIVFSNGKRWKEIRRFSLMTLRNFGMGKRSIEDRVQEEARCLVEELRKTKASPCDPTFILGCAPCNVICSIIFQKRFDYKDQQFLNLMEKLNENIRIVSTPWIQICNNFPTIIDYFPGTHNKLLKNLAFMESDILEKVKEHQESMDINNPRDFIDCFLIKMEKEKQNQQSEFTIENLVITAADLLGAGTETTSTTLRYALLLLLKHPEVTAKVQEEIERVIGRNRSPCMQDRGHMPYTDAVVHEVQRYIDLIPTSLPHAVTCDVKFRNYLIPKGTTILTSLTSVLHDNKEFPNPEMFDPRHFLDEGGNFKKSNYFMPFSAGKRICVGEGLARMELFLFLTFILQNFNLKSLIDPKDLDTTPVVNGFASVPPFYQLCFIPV

[3] = target: Cytochrome P450 3A4 (Homo sapiens, UniProt P08684); assay: Inhibition of heterologously expressed human cytochrome P450 3A4; type: ADME
Cytochrome P450 3A4, sequence (P08684 whole entry): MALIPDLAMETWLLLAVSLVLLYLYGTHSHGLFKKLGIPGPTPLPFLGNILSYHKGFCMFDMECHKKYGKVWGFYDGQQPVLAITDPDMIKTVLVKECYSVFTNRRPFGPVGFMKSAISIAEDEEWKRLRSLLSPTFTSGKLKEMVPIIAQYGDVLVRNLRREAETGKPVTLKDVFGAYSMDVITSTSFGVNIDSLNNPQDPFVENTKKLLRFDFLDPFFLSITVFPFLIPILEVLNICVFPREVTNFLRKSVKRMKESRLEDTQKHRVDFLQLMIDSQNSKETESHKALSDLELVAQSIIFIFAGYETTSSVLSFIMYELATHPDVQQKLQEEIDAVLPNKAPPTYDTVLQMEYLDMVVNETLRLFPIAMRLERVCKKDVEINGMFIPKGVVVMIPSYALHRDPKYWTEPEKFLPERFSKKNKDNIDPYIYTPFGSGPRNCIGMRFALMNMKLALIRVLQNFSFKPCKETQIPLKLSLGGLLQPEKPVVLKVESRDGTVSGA

[4] = target: T2, 5-hydroxytryptamine receptor 2C (Homo sapiens, UniProt P28335); assay: Binding affinity towards human cloned 5-hydroxytryptamine receptor 2C in HEK293 cells, using [3H]mesulergine as radioligand.; type: cell-based; summary of the method: as §1
T2 sequence (P28335 whole entry): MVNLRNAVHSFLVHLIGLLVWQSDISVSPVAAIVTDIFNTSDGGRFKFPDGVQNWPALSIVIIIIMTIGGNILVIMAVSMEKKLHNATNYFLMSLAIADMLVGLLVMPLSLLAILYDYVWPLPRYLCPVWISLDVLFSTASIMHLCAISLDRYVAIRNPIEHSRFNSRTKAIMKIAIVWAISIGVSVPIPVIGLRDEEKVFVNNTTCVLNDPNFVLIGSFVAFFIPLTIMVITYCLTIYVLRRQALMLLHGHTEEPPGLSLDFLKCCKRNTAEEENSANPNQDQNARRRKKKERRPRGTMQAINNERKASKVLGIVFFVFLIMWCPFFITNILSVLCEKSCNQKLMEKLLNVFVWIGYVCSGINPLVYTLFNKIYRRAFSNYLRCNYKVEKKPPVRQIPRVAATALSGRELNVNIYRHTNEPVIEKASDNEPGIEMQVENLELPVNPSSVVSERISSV

[5] = target: Cytochrome P450 2C9 (Homo sapiens, UniProt P11712); assay: Inhibition of heterologously expressed human cytochrome P450 2C9; type: ADME
Cytochrome P450 2C9, sequence (P11712 whole entry): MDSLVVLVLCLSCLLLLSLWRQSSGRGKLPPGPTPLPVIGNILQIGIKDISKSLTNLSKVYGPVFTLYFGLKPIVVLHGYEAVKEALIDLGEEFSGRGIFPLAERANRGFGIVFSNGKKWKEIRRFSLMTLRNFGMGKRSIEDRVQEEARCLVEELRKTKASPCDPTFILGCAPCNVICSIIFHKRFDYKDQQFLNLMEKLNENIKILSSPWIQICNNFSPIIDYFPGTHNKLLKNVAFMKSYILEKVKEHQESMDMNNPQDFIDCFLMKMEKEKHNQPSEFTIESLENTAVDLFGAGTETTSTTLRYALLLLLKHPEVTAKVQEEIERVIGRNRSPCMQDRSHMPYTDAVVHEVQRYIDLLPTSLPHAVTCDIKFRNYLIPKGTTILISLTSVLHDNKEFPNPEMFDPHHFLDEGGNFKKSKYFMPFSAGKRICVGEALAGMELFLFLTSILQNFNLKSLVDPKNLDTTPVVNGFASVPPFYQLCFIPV

[6] = target: Serotonin 2 receptors; 5-HT2a & 5-HT2c (Homo sapiens) (UniProt P28223+P28335); assay: Selectivity index determined from binding affinities of 5-HT2C and 5-HT2A.; type: protein assay
Serotonin 2 receptors; 5-HT2a & 5-HT2c (Homo sapiens), sequence (P28223 whole entry, looked up, one chain of several): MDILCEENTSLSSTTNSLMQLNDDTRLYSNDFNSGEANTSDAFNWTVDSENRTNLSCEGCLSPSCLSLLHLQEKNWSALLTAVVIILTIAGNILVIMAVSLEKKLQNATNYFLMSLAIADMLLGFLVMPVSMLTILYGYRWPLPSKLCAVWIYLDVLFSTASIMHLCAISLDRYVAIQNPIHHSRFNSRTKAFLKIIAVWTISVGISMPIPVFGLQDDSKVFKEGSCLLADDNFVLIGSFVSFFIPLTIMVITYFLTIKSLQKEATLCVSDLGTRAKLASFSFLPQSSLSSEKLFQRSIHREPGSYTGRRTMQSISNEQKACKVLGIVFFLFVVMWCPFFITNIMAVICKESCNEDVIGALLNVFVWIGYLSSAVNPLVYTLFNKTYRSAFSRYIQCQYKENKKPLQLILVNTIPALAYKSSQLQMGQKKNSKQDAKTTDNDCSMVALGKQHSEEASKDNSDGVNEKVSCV

[7] = target: T3, 5-hydroxytryptamine receptor 2B (Homo sapiens, UniProt P41595); assay: Binding affinities towards human cloned 5-hydroxytryptamine 2B receptor in HEK293 cells using [3H]5-HT as radioligand.; type: cell-based; summary of the method: as §1
T3 sequence (P41595 whole entry): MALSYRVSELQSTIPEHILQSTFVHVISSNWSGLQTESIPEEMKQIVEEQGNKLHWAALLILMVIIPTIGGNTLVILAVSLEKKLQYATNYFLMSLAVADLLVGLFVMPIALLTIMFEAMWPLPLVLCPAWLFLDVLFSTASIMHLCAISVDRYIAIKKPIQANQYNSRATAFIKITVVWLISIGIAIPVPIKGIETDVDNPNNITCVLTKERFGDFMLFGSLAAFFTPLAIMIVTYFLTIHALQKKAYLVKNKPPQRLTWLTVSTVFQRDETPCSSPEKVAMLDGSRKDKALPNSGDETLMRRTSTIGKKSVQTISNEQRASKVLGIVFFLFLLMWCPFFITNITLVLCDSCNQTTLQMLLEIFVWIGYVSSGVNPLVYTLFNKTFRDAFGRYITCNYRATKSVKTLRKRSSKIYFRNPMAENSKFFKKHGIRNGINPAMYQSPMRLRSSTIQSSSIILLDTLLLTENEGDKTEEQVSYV

[8] = target: T4, Cytochrome P450 1A2 (Homo sapiens, UniProt P05177); assay: Inhibition of heterologously expressed human cytochrome P450 1A2.; type: ADME
T4 sequence (P05177 whole entry): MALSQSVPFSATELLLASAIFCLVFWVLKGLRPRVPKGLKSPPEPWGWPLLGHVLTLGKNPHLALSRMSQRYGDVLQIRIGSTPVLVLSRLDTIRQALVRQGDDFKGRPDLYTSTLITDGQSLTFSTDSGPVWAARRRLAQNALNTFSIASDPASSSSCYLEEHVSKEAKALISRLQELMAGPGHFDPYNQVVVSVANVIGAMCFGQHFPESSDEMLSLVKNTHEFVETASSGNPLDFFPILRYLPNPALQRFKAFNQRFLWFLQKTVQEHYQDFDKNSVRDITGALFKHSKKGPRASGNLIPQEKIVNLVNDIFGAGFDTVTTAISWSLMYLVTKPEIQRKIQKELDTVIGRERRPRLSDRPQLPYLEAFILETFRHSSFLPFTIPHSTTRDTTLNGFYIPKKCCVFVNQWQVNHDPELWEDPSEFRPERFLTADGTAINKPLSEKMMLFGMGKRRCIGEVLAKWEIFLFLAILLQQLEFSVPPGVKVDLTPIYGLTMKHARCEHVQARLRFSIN
Summary of the method: (§2)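 Heterologously expressed human CYP1A2 in an isoform-selective assay. Substrate: caffeine N3-demethylation at 500 µM, at the substrate Km.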

[9] = target: Cytochrome P450 2D6 (Homo sapiens, UniProt P10635); assay: Inhibition of heterologously expressed human cytochrome P450 2D6; type: ADME
Cytochrome P450 2D6, sequence (P10635 whole entry): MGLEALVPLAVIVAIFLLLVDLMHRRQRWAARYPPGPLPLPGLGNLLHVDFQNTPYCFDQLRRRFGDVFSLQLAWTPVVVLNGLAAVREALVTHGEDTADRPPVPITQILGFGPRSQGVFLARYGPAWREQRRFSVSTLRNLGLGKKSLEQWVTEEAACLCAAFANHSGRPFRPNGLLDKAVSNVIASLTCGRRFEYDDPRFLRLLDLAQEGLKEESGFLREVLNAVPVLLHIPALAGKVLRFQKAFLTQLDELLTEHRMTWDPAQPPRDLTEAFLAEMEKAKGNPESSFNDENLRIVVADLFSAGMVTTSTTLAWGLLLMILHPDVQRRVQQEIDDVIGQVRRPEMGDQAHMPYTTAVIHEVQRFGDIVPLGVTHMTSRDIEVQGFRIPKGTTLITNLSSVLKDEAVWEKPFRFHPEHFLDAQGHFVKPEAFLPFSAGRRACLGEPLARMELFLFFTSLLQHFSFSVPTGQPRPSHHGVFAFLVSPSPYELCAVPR

[10] = system: Rattus norvegicus; assay: Dose required to reverse mCPP induced hypolocomotion in rat after oral administration.; type: functional; conditions: read-out: ID50 (the source's name)
Summary of the method: (§3)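 Rat hypolocomotion model. The test compound was given orally, and mCPP was given at 7 mg/kg ip 30 min before the test. ID50 (mg/kg po) is the dose that reverses mCPP-induced hypolocomotion by 50%.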

[11] = target: Serotonin receptor (2b and 2c) (Homo sapiens) (UniProt P41595+P28335); assay: Selectivity index determined from the binding affinities of 5-HT2C and 5-HT2B.; type: protein assay
[12] = target: T5, 5-hydroxytryptamine receptor 2C (Homo sapiens) (UniProt P28335); assay: Displacement of [3H]mesulergine from human 5-hydroxytryptamine 2C receptor expressed in HEK293 cells; compound insoluble; type: cell-based; summary of the method: as §1
T5 sequence (whole entry): T2 sequence (P28335 whole entry)

[13] = target: T3, 5-hydroxytryptamine receptor 2B; assay: Displacement of [3H]5-HT from human 5-hydroxytryptamine 2B receptor expressed in HEK293 cells; compound is insoluble; type: cell-based; summary of the method: as §1
[14] = target: T1, 5-hydroxytryptamine receptor 2A; assay: Displacement of [3H]ketanserin from human 5-hydroxytryptamine 2A receptor expressed in HEK293 cells; compound is insoluble; type: cell-based; summary of the method: as §1
[15] = system: Rattus norvegicus; assay: Dose required to reverse mCPP induced hypolocomotion in rats after oral administration; NA=inactive; type: functional, organism-based; summary of the method: as §3
[16] = target: T3, 5-hydroxytryptamine receptor 2B; assay: Displacement of [3H]5-HT from human 5-hydroxytryptamine 2B receptor expressed in HEK293 cells; type: cell-based; summary of the method: as §1
[17] = system: Rattus norvegicus; assay: Dose required to reverse mCPP induced hypolocomotion in rats after oral administration; type: functional; summary of the method: as §3
[18] = target: T4, Cytochrome P450 1A2; assay: Inhibition of heterologously expressed human cytochrome P450 1A2; type: ADME; summary of the method: as §2
[19] = system: Rattus norvegicus; assay: Dose required to reverse mCPP induced hypolocomotion in rats after oral administration; IA=inactive; type: functional, organism-based; summary of the method: as §3

T1 sequence (P28223 whole entry): as the sequence (P28223 whole entry, looked up, one chain of several) above

| Structure (SMILES) | Ki [1] [nM] | IC50 [2] [µM] | IC50 [3] [µM] | Ki [4] [nM] | IC50 [5] [µM] | Selectivity [6] | Ki [7] [nM] | IC50 [8] [µM] | IC50 [9] [µM] | ED50 [10] [mg/kg] | Selectivity [11] | Log Ki [12] | Log Ki [13] | Log Ki [14] | ED50 [15] | Ki [16] [nM] | ED50 [17] [mg/kg] | IC50 [18] [µM] | ED50 [19] |
| --- | --- | --- | --- | --- | --- | --- | --- | --- | --- | --- | --- | --- | --- | --- | --- | --- | --- | --- | --- |
| COc1cc2c(cc1C(F)(F)F)N(C(=O)Nc1cc(F)cc(-c3cccnc3)c1)CC2 | 126 | > 100 | 9 | 1 | 82 | 130 | 10 | 28 | 21 | 0.7 | 10 |  |  |  |  |  |  |  |  |
| COc1cc2c(cc1C(F)(F)F)N(C(=O)Nc1ccc(-c3ccccc3)nc1)CC2 |  |  |  |  |  |  |  |  |  |  |  | Insoluble | Insoluble | Insoluble |  |  |  |  |  |
| COc1cc2c(cc1C(F)(F)F)N(C(=O)Nc1ccc(-c3cccnc3)nc1)CC2 | > 10000 |  |  | 5.01 |  | > 2000 |  | 7 |  |  | 2 |  |  |  | inactive | 10 |  |  |  |
| COc1cc2c(cc1C(F)(F)F)N(C(=O)Nc1cncc(-c3cnccc3C)c1)CC2 | 100 |  |  | 0.398 |  | 250 |  | 0.2 |  |  | 15 |  |  |  |  | 6.31 | 5 |  |  |
| Cc1cc2c(cc1C(F)(F)F)N(C(=O)Nc1ccc(Oc3cccnc3C)nc1)CC2 [SB-243213] | 158 | > 100 | > 100 | 1 | 23 | 160 | 100 |  | > 100 | 0.7 | 100 |  |  |  |  |  |  | > 100 |  |
| COc1cc2c(cc1C(F)(F)F)N(C(=O)Nc1ccc(C(C)(C)C)c(-c3cccnc3)c1)CC2 | 1000 |  |  | 3.16 |  | 320 | 39.8 |  |  |  | 13 |  |  |  |  |  |  |  | inactive |

Reference: ChEMBL document CHEMBL1132976, “Biarylcarbamoylindolines are novel and selective 5-HT(2C) receptor inverse agonists: identification of 5-methyl-1-[[2-[(2-methyl-3-pyridyl)oxy]- 5-pyridyl]carbamoyl]-6-trifluoromethylindoline (SB-243213) as a potential antidepressant/anxiolytic agent” (J Med Chem, 2000)
